# Experimental data from different studies.
# pEC50, pIC50, pKi: −log10 of the molar value.
# PFF0160c: Dihydroorotate dehydrogenase (quinone), mitochondrial (PFF0160c, Plasmodium falciparum, UniProt Q08210)
# CNR1: Cannabinoid receptor 1 (CNR1, Homo sapiens, UniProt P21554)
# TBXA2R: Thromboxane A2 receptor (TBXA2R, Homo sapiens, UniProt P21731)
SMILES,target,test,conditions,endpoint,result
CC[C@@](O)(c1cnc(C(F)(F)F)c(Cl)c1)c1c2ccn(C3CC3)c(=O)c2nn1C,PFF0160c,"enzyme activity, inhibitor",,pIC50,7.90
CCCCCc1cc(O)c2c(c1)OC(C)(CCC=C(C)C)C=C2 (stereo not shown),CNR1,cell-free assay,,pKi,< 6.00
Cc1c(Cc2ccc(C(F)(F)F)cc2)n[nH]c1C(=O)NC1CC1,PFF0160c,"enzyme activity, inhibitor",,pIC50,< 4.52
C=CCCCn1c(O)c(N=NC(=O)c2ccccc2)c2ccccc21,CNR1,"ligand displacement, radioligand",cell membranes,pKi,5.78
CCn1cc(C)c2c([C@@H](N)c3ccc(C(F)(F)F)nc3)n(C)nc2c1=O,PFF0160c,"enzyme activity, inhibitor",,pIC50,6.00
C=C1CC/C=C(\C)CC[C@@H]2[C@@H]1CC2(C)C,CNR1,"ligand displacement, radioligand",,pKi,< 5.00
Cn1nc2c(=O)n(C3CC3)ncc2c1[C@](O)(c1ccc(C(F)(F)F)c(C#N)c1)C(F)(F)F,PFF0160c,"enzyme activity, inhibitor",,pIC50,7.60
C=C/C=C/CCN1CCC(O)(c2cccc(Br)c2)C1 (stereo not shown),"5-hydroxytryptamine receptor 2A (HTR2A, Homo sapiens, UniProt P28223)","calcium signal, antagonist",,pIC50,4.80
CNC(=O)c1ccc(-c2cnn3ccc(C(=O)N(C)c4ccc(Cl)c(C(=O)OC)c4)cc23)cc1,TBXA2R,cell-free assay,,pIC50,< 4.52
O=C(N=Nc1c(O)n(CC2CCCCC2)c2ccccc12)c1ccccc1,CNR1,"ligand displacement, radioligand",cell membranes,pKi,7.15
CCC(CC)(NC(=O)c1ccc(C2CC2)c(Cc2ccc(F)cc2)n1)C(=O)NCCOCCOCCNC(=O)c1ccc2c(c1)C1(OC2=O)c2ccc(N(C)C)cc2[Si](C)(C)c2cc(N(C)C)ccc21,CNR1,"ligand displacement, radioligand",cell membranes,pKi,6.34
COC(=O)c1cc(N(C)C(=O)c2ccn3ncc(-c4ccc(C(=O)O)cc4)c3c2)ccc1Cl,TBXA2R,cell-free assay,,pIC50,< 4.52
O=C(N=Nc1c(O)n(CCCCCF)c2ccccc12)c1ccccc1,CNR1,"β-arrestin recruitment, agonist",,pEC50,5.74
